Experimental data from different studies.
Compare with care: the assays were run in different laboratories.
Target: Mitogen-activated protein kinase 3 (MAPK3, Homo sapiens, UniProt P27361)

SMILES | observed | method | tested at | remaining binding [%]
COc1ncc2cc3ccccc3nc2c1C#N | cell-free assay | competition with immobilised ligand | 5 µM | 93
Cn1cc(Cl)c2c(Oc3c(F)cc(Nc4cc(Cl)nc(N)n4)cc3F)ccnc21 | cell-free assay | competition with immobilised ligand | 0.1 µM | 98
COc1cnc(Nc2cccc(S(N)(=O)=O)c2)nc1N1CCN(c2ccccc2)CC1 | binding | competition with immobilised ligand | 1 µM | 100
Cc1cnn2ncc(-c3ccnc(N(C)C)n3)c2c1 | binding | – | 1 µM | 100
O=C(O)[C@@H]1[C@@H](Cn2nnc3ccccc3c2=O)CC[C@H]1C(=O)c1ccc(OCCC2CCOCC2)cc1 | cell-free assay | competition with immobilised ligand | 1 µM | 100
C[C@@H](c1ccc(-n2cnc3c(N)ncnc32)cc1)N1CCc2nn(C)c(Cc3ccccc3)c2C1=O | binding | competition with immobilised ligand | 0.1 µM | 100
Cc1cnc(Nc2ccc(C(=O)N3CCC(N4CCCC4)CC3)cc2)nc1-c1cc2ccccc2s1 | binding | competition with immobilised ligand | 1 µM | 100
C[C@H]1CCN(c2nccc(-c3cnn4ncccc34)n2)C1 | binding | – | 1 µM | 83
C=CC(=O)N1CCC(C(=O)NCC(=O)N2CCN(c3nc(-c4cnc(N)nc4C(F)F)nc(N4CCOCC4)n3)CC2)CC1 | binding | competition with immobilised ligand | 1 µM | 100
COc1cc(-c2cn(C3CCc4ccccc4N(CC(F)(F)F)C3=O)nn2)ccc1-n1ccc(C)n1 (stereo not shown) | cell-free assay | competition with immobilised ligand | 1 µM | 100
N[C@H]1CCN(c2nccc(-c3cnn4ncccc34)n2)C1 | binding | – | 1 µM | 91
O=C(NCCCN1CCOCC1)c1ccc(Nc2ncc(Cl)c(-c3ccc(Cl)s3)n2)cc1 | binding | competition with immobilised ligand | 1 µM | 100
C[C@@H]1CN(c2cc(-c3nn(C)c4ccc(OC5(C)CC5)cc34)ncn2)C[C@H](C)O1 | cell-free assay | competition with immobilised ligand | 1 µM | 100
c1cnn2ncc(-c3ccnc(N4CCC45COC5)n3)c2c1 | binding | – | 1 µM | 94
O=C(c1ccc(Nc2nccc(-c3cc4ccccc4s3)n2)cc1)N1CCC(N2CCCC2)CC1 | binding | competition with immobilised ligand | 1 µM | 100
CC(=O)C1=C(C)N(c2cccc(C(F)(F)F)c2)C(=O)N[C@@H]1c1ccc(C#N)nc1 | cell-free assay | competition with immobilised ligand | 1 µM | 97.1
Nc1ncc2c(n1)-c1c([nH]c3ccc(C#CC4CC4)cc13)CCCC2 | binding | competition with immobilised ligand | 1 µM | 100
O=C(NCC1CCOCC1)c1n[nH]cc1NC(=O)c1c(F)cccc1F | binding | competition with immobilised ligand | 1 µM | 100
C[C@@H]1CN(c2ccc3ncc(-c4ccc5[nH]nc(C6CC6)c5c4)n3n2)C[C@H](C)O1 | binding | competition with immobilised ligand | 0.5 µM | 100
CC1CCCN1c1nccc(-c2cnn3ncccc23)n1 (stereo not shown) | binding | – | 1 µM | 86
C[C@@H](c1cccc(C#N)c1)n1cc(Cl)cc(C(N)=O)c1=N | cell-free assay | competition with immobilised ligand | 1 µM | 100
CN(c1nccc(-c2cnn3ncccc23)n1)C1CC1 | binding | – | 1 µM | 89
CN([C@@H]1CCc2c(CC(=O)O)c3cc(S(C)(=O)=O)ccc3n2C1)S(=O)(=O)c1ccc(F)cc1 | cell-free assay | competition with immobilised ligand | 1 µM | 92
CN(C)c1nccc(-c2cnn3ncccc23)n1 | binding | – | 1 µM | 100
N#Cc1ccccc1CSc1nnc2c(n1)[nH]c1ccccc12 | binding | competition with immobilised ligand | 10 µM | 89
